The values that follow come from ChEMBL document CHEMBL1150274 (Bioorg Med Chem, 2008).

Activity calls are given as the source filed them. No cut-off for these calls is given here.

In assay [1] the target is Delta-type opioid receptor (Homo sapiens, UniProt P41143). Description: Displacement of [3H]naltrindole from human delta opioid receptor expressed in CHO cells. The assay is classed as cell-based. (In general: In a radioligand displacement assay an active substance lowers the binding of a labelled ligand.)
The target in assay [2] is T1, Kappa-type opioid receptor (Homo sapiens, UniProt P41145). Description: Displacement of [3H]U69,593 from human kappa opioid receptor expressed in CHO cells. The assay is classed as cell-based.
For assay [3], the target named is T2, Mu-type opioid receptor (Homo sapiens, UniProt P35372). Description: Displacement of [3H]DAMGO from human mu opioid receptor expressed in CHO cells. It counts as cell-based.
Assay [4] has as its target T2, Mu-type opioid receptor. Description: Antagonist activity at human mu opioid receptor expressed in CHO cells assessed as inhibition of DAMGO-stimulated [35S]GTPgammaS binding. It counts as functional, cell-based. Background: Binding of GTPγS marks nucleotide exchange on a G protein.
In assay [5] the target is T1, Kappa-type opioid receptor. Description: Activity at human kappa opioid receptor expressed in CHO cells assessed as stimulation of [35S]GTPgammaS binding relative to basal level. The assay is classed as functional, cell-based. In outline:
(§1)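 Twelve compound concentrations were incubated with CHO membranes (κ 15 μg, μ 7.5 μg) and 0.080 nM [35S]GTPγS for 60 min at 30°C. Nonspecific binding was defined with 10 μM GTPγS. Samples were filtered and counted. Emax was taken with basal set at 0%, with EC50. Mean ± SEM, ≥3 experiments in triplicate.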

Assay [6] deals with T1, Kappa-type opioid receptor. Nature of the assay: Antagonist activity at human kappa opioid receptor expressed in CHO cells assessed as inhibition of U50,488-stimulated [35S]GTPgammaS binding. It counts as functional, cell-based. In outline:
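κ-receptor CHO membranes were incubated with compound in the presence of 100 nM U50,488 in a [35S]GTPγS binding assay.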

Assay [7] deals with T2, Mu-type opioid receptor. Description: Activity at human mu opioid receptor expressed in CHO cells assessed as stimulation of [35S]GTPgammaS binding relative to basal level. The assay is classed as functional, cell-based. A digest of the protocol: as §1
Assay [8] concerns the target T1, Kappa-type opioid receptor. Description: Activity at human kappa opioid receptor expressed in CHO cells assessed as stimulation of [35S]GTPgammaS binding. The assay is classed as functional, cell-based. A digest of the protocol:
as §1

T2 sequence (P35372 whole entry): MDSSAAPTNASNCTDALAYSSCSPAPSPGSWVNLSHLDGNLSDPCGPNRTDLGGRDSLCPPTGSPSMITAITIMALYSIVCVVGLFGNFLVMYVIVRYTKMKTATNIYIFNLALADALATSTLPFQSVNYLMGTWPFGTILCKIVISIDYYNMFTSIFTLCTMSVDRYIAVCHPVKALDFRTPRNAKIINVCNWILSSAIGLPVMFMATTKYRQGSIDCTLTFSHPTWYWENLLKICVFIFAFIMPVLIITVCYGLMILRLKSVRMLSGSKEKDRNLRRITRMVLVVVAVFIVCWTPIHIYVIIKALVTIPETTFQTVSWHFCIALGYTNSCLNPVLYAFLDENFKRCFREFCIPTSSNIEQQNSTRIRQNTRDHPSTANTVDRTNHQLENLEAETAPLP
Sequence of Delta-type opioid receptor (P41143 whole entry): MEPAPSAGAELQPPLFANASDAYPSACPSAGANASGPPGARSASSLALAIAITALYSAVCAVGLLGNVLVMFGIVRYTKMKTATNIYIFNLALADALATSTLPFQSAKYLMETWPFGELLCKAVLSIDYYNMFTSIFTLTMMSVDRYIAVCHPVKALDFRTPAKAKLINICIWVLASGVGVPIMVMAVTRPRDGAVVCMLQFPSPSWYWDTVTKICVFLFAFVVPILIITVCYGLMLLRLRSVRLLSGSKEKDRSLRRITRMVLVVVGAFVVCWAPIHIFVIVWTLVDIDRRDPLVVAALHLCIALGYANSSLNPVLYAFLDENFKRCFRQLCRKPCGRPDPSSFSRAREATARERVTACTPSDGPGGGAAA
T1 sequence (P41145 whole entry): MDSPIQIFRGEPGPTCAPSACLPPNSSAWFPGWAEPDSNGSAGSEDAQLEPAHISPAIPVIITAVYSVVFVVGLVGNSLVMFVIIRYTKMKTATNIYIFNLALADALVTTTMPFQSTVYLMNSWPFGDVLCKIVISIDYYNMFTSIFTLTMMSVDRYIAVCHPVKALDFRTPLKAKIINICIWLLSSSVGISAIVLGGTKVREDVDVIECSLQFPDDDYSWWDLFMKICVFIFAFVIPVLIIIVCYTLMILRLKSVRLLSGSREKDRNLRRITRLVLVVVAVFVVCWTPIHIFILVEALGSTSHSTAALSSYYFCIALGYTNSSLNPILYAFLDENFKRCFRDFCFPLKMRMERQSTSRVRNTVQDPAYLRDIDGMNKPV

In general, Ki refers to a measure of affinity in units of concentration, obtained from inhibition or displacement. Higher therefore signals a looser hold on the target. In the case of `C[C@H]1C2Cc3cc([N+](=O)[O-])c(O)cc3[C@@]1(C)CCN2CC1CC1` (mixture of isomers), the Ki is greater than 10000 nM in assay [1], 580 nM in assay [2] and 3800 nM on Mu-type opioid receptor [3].

Regarding `C[C@H]1C2Cc3ccc(O)c([N+](=O)[O-])c3[C@@]1(C)CCN2CC1CC1` (mixture of isomers), the Ki in assay [1] turned out to be 1900 nM; in assay [2] it was 3.2 nM; on Mu-type opioid receptor [3], 32 nM.

For orientation: IC50 means the concentration needed to halve the response being measured. Broadly, the Emax is the maximal effect, on the per cent scale that the assay sets. With `C[C@H]1C2Cc3ccc4c(N)ncnc4c3[C@@]1(C)CCN2CC1CC1` (mixture of isomers), the figures for the IC50 (at Mu-type opioid receptor [4]; in assay [6]) were 28 nM and 1300 nM, respectively. Also, the Imax at Mu-type opioid receptor [4] worked out at 88%; in assay [6], 75%. The Ki in assay [1] was found to be 120 nM; in assay [2], 1 nM; on Mu-type opioid receptor [3], 0.55 nM. In addition, the values for the Emax (in assay [5]; on Mu-type opioid receptor [7]) were 6.3% and 0.64%, respectively.

As to `C[C@H]1C2Cc3cc4ncnc(NCCc5ccc(-c6ccccc6)cc5)c4cc3[C@@]1(C)CCN2CC1CC1` (mixture of isomers), the Ki worked out at 410 nM in assay [1], 140 nM in assay [2] and 28 nM on Mu-type opioid receptor [3].

On to `C[C@H]1C2Cc3ccc4c(NCCc5ccc(-c6ccccc6)cc5)ncnc4c3[C@@]1(C)CCN2CC1CC1` (mixture of isomers), for which the Ki came out at 52 nM in assay [1], 8.6 nM in assay [2] and 6.9 nM on Mu-type opioid receptor [3].

For the compound `C[C@H]1C2Cc3cc4ncnc(NCc5ccccc5)c4cc3[C@@]1(C)CCN2CC1CC1` (mixture of isomers), the Ki in assay [1] is 1000 nM; in assay [2] it was 48 nM; on Mu-type opioid receptor [3], 88 nM.

As a reminder, the EC50 is the concentration that produces a half-maximal response. Regarding `C[C@H]1C2Cc3ccc(C(N)=O)c(N)c3[C@@]1(C)CCN2CC1CC1` (mixture of isomers), the IC50 at Mu-type opioid receptor [4] came out at 31 nM. The Imax on Mu-type opioid receptor [4] turned out to be 93%. Besides, the Ki in assay [1] worked out at 35 nM; in assay [2], 0.7 nM; on Mu-type opioid receptor [3], 0.55 nM. Moreover, the figures for the maximum response (Emax) (in assay [5]; on Mu-type opioid receptor [7]) were 38% and 4.6%, respectively. Besides, the outcome in assay [6] was inactive. In addition, the EC50 in assay [8] worked out at 15 nM.

Take `C[C@H]1C2Cc3cc4ncnc(N)c4cc3[C@@]1(C)CCN2CC1CC1` (mixture of isomers): the Ki in assay [1] was greater than 10000 nM; in assay [2], 560 nM; on Mu-type opioid receptor [3], 890 nM.

As to `C[C@H]1C2Cc3ccc(C(N)=O)c([N+](=O)[O-])c3[C@@]1(C)CCN2CC1CC1` (mixture of isomers), the Ki in assay [1] stood at 220 nM; in assay [2], 34 nM; on Mu-type opioid receptor [3], 20 nM.

As for `C[C@H]1C2Cc3ccc4c(NCc5ccccc5)ncnc4c3[C@@]1(C)CCN2CC1CC1` (mixture of isomers), the Ki in assay [1] turned out to be 1500 nM; in assay [2], 240 nM; at Mu-type opioid receptor [3], 44 nM.

Consider `C[C@H]1C2Cc3cc([N+](=O)[O-])c(C(N)=O)cc3[C@@]1(C)CCN2CC1CC1` (mixture of isomers), for which the results for the Ki (in assay [1]; in assay [2]; at Mu-type opioid receptor [3]) were 730 nM, 110 nM and 630 nM, respectively.

Regarding `C[C@H]1C2Cc3cc4cc[nH]c(=O)c4cc3[C@@]1(C)CCN2CC1CC1` (mixture of isomers), the IC50 on Mu-type opioid receptor [4] was 850 nM. Also, at Mu-type opioid receptor [4], the Imax was determined as 69%. Moreover, the Ki in assay [1] was determined as 74 nM; in assay [2], 0.74 nM; at Mu-type opioid receptor [3] it was 5.5 nM. For the same compound, the Emax in assay [5] is 91%; at Mu-type opioid receptor [7] it was 27%. The outcome in assay [6] was inactive. Also, the EC50 in assay [8] was determined as 60 nM.
